The values that follow come from PubChem BioAssay.

Structures are written as SMILES. Active and inactive are the calls of the source.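 Rule for the calls: active = calcium signal cut by more than 3 SD below the full-agonist control yet still positive, in both repeats and the earlier primary screen; inactive = the rest.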

Short transient receptor potential channel 4 (Mus musculus), sequence (Q9QUQ5 whole entry, looked up): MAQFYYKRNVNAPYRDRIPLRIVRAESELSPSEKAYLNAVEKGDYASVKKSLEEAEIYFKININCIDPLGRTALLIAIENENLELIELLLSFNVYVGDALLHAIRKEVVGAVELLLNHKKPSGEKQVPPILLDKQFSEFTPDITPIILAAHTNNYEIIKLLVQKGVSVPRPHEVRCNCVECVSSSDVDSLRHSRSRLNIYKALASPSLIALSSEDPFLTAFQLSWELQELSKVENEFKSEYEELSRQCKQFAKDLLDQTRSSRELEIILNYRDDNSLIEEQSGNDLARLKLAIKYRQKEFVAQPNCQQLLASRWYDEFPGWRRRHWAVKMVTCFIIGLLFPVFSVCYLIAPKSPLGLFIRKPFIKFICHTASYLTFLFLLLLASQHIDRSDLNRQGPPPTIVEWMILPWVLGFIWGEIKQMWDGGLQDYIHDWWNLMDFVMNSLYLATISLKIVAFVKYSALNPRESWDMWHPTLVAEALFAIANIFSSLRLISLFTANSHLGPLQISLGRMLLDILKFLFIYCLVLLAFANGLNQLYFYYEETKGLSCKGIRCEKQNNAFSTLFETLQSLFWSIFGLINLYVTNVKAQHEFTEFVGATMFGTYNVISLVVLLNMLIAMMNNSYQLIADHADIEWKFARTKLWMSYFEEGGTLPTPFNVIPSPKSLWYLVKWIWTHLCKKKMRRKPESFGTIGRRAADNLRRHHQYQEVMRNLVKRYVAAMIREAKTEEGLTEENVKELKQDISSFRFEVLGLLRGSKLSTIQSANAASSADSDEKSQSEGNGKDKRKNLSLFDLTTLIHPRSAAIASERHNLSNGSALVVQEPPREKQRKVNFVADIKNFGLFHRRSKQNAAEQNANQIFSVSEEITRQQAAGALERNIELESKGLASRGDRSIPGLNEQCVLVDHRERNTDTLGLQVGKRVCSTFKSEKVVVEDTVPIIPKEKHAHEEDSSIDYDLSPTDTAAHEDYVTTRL

This assay has as its target Short transient receptor potential channel 4 (Mus musculus) (UniProt Q9QUQ5). Nature of the assay: blockers of DAMGO-evoked TRPC4 calcium flux – cell-based, Fluo4, HEK293 TRPC4beta/mu-opioid, confirmation (AID 2636). The conditions noted are these: at 10 µM; stronger effect = higher value. Summed up:
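test system = TRPC4beta/mu-opioid receptor HEK293 cells | compound dosing = one dose, 10 µM final | times = dye 45 min at room temperature, compound 110 s, submaximal DAMGO 110 s | signal = kinetic fluorescence of Fluo4 calcium-sensitive dye, calcium influx | controls = no-compound wells and DAMGO maximal-stimulus wells | replication = duplicate wells for each compound, averaged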
In general terms: Calcium assays in cells follow changes in intracellular calcium, usually with a dye or a luminescent sensor.
As to `Cc1cc(N2CCCCC2)nc(NCc2ccccc2)n1`, the outcome was inactive.
As to `COCCNC(=O)/C(C#N)=C/c1cc(C(C)C)c(OC)cc1C`, the outcome was inactive.
Take `CCN1CCN(c2ccc(S(=O)(=O)N3CCCCC3)cc2NC(=O)COc2cc(C)ccc2Cl)CC1`: the result was inactive.
Same read-out and setting: in the case of `FC(F)(F)COc1nc(N2CCCCC2)nc(N2CCNCC2)n1` it was “inactive”; in that of `CCSc1nnc([C@H](Cc2c[nH]c3ccccc23)NC(=O)OC(C)(C)C)o1`, “inactive”; in that of `COc1ccc(/C=C(\C#N)C(=O)N2CCOCC2)cc1Br`, “inactive”.
Turning to `N#Cc1ccc(OCC(O)CN2CCN(c3ncc(C(F)(F)F)cc3Cl)CC2)cc1` (stereo not given), the result was inactive.
As to `CCCC1=C(C(=O)OCC)C(c2cc(Cl)cc(OC)c2OCC(=O)OCC)NC(=O)N1` (stereo not given), the outcome was inactive.
On the same count and under the same terms, under `CCCCCc1ccc(OCCCC[n+]2ccccc2)c(CCCCC)c1` stands “inactive”; under `CC(C)(C)c1ccccc1OCCCCCn1ccnc1`, “inactive”; under `CCOC(=O)COc1cc(-n2c(=S)[nH]c3ccccc3c2=O)c(Cl)cc1Cl`, “inactive”.
`CCCCc1nc(N2CCOCC2)c(C#N)c2c1CCCC2`: the outcome was inactive.
The same measure, in the same setting: in the case of `CCN1CCN(c2ccc(NC(=O)CCc3c(C)nc4c(-c5ccc(F)cc5)c(C)nn4c3C)cc2)CC1` it was “inactive”.
In the case of `CCOc1cc(/C=C(\C#N)C(=O)Nc2cccc(C(=O)O)c2)cc(Br)c1OC(=O)c1ccc(OC)cc1`, the result was inactive.
For the compound `COc1ccc(Cl)c2sc(N(CCN(C)C)C(=O)c3ccc4c(c3)OCCO4)nc12`, the outcome was inactive.
For the compound `CCCCN1C(=O)C(=O)N(CC(=O)Nc2cc(OCC)c(N3CCOCC3)cc2OCC)C1=O`, the outcome was inactive.
Regarding `CN(C)CCOc1ccc2ccccc2c1`, the result was inactive.
Consider `CCCn1c(NCc2cc(OC)ccc2OC)nc2ccccc21`, for which the outcome was inactive.
In the case of `COC(=O)c1ccc(NC(=O)CCN2CCN(Cc3ccccc3)CC2)cc1`, the outcome was inactive.
As to `Cn1c(=O)c2c(nc(SCCN3CCCCC3)n2Cc2ccccc2)n(C)c1=O`, the outcome was inactive.
On the same count and under the same terms, in the case of `O=C(NCc1ccccc1Cl)/C(=C\c1cccnc1)NC(=O)c1ccccc1` it was “inactive”; in that of `COC(=O)[C@@]12CCCN1[C@H](c1ccc(-c3ccc(OC)cc3)cc1)[C@@H]1C(=O)N(C)C(=O)[C@@H]12`, “inactive”; in that of `COc1ccc(-c2cc(C(F)(F)F)nc(N3CCN(C)CC3)n2)cc1`, “inactive”.
Still for that read-out and setting: in the case of `CCOc1ccc(NS(=O)(=O)c2ccc(NC(=S)NC(=O)CC(C)C)cc2)cc1` it was “inactive”.
Same read-out and setting: under `CCCN(CCC)CCCNC(=O)c1cc2c(=O)n(C)c3ccccc3c2n1C` stands “inactive”.
Turning to `COc1ccc(CNCC(O)(c2ccccc2)c2ccccc2)cc1OC`, the outcome was inactive.
Still for that read-out and setting: in the case of `CCOc1cc2[nH]c(=S)n(C3CC3)c(=O)c2cc1OCC` it was “inactive”; in that of `CCOC(=O)c1c(C(F)(F)C(F)(F)C(F)(F)C(F)(F)F)n[nH]c1C`, “inactive”; in that of `Cn1c(=O)cc(OCCCC(=O)NCCCN2CCN(Cc3ccccc3)CC2)c2ccccc21`, “inactive”.
In the case of `CC(=O)C1=C(O)C(=O)N(Cc2ccco2)C1c1ccc2c(c1)OCO2` (stereo not given), the inhibition (as a rule, the percentage by which the read-out fell short of the control) was 94% (active).
In the case of `CCc1cc2c(SCC(=O)N(C)C3CCS(=O)(=O)C3)ncnc2s1` (stereo not given), the outcome was inactive.
Still for that read-out and setting: under `OC(CNCC1CCCO1)Cn1c2ccc(Br)cc2c2cc(Br)ccc21` (stereo not given) stands “inactive”; under `CCN1CCN(c2ccc(S(=O)(=O)N3CCCCC3)cc2NC(=O)c2cccc(F)c2)CC1`, “inactive”.
`COC(=O)/C=C1\SC(=NC(=O)c2cccc(Cl)c2)NC1=O`: the inhibition was 76% (active).
Consider `CCCc1ccc(OCc2ccc(C(=O)N3CCCC3)o2)cc1`, for which the outcome was inactive.
For `Cc1ccc(-c2csc3ncnc(NCCN4CCOCC4)c23)cc1`, the inhibition was 76% (active).
Still for that read-out and setting: in the case of `Cn1c(=O)n(CCCO)c(=O)c2c1nc1n2CCCN1Cc1ccccc1` it was 86% (active).
As to `O=C(NC1CC1)c1ccc2c(c1)N(Cc1ccc(Cl)cc1)CCS2`, the outcome was inactive.
As to `O=C(COc1ccccc1-c1ccccc1)NCc1ccco1`, the result was inactive.
The same measure, in the same setting: in the case of `CCOc1ccc2nc(NCCNC(=O)C3CC3)c(C)cc2c1` it was “inactive”.
